Broadly, the CC50 is the concentration at which the toxic effect on the cells reaches its halfway point.

The nature of data set [1]: HepG2 cytotoxicity. Format: cell-based. The note with it: human, HepG2 cells (ATCC HB-8065). Summed up:
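HepG2 human hepatocarcinoma cells in Glutamax DMEM with 10% FBS and penicillin/streptomycin, seeded and held at 37 °C under 5% CO2. Serial dilutions of test compound (0.01–200 μM) added, viability read after 72 h by Alamar Blue per manufacturer's protocol. CC50 derived by non-linear fitting of viability versus concentration.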

Data set [2] deals with L. infantum amastigotes. Format: cell-based, Leishmania infantum. Summed up: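 Female BALB/c mice were infected intraperitoneally with 10^8 iRFP-expressing metacyclic promastigotes. After five weeks, spleen cells were collagenase-dispersed into RPMI with 10% FBS and exposed to test compound (0.01–200 μM) at 37 °C, 5% CO2. After 72 h, amastigote viability was read by infrared fluorescence at 713 nm, and EC50 came from a nonlinear fit. HepG2 CC50 (Alamar Blue, 72 h, 0.01–200 μM) was divided by this EC50.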

In data set [3] the test system is L. infantum promastigotes. The data set can be described thus: In vitro assay on iRFP-L. infantum promastigotes. In kind it is cell-based, Leishmania infantum. Summed up: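 iRFP-expressing L. infantum BCN150 promastigotes at 1 × 10^6 cells/mL in supplemented M199 (25 mM HEPES pH 6.9, 10% FBS). DMSO stocks were diluted in M199 to 0.01–200 μM final, with 72 h exposure at 26 °C. Viability was read as 713 nm infrared fluorescence, in triplicate. EC50 came from nonlinear fits. SIp = HepG2 72 h Alamar Blue CC50 / promastigote EC50.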

Compound `CCCCCCCCCCCCCCCCOP(=O)([O-])OCC[N+](C)(C)C` [MTF, Miltefosine] returned a CC50 at 72 h in data set [1] of 50.4 ± 4.3 µM. The “SIa: Selectivity Index for amastigotes (CC50 HepG2/EC50 amastigotes)” value in data set [2] worked out at 21. Besides, the “SIp: Selectivity Index for promastigotes (CC50 HepG2/EC50 promastigotes)” value in data set [3] is reported as 8.5.

Values taken from paper PMC6904838 (International Journal for Parasitology: Drugs and Drug …, 2019).
